Test results published in ChEMBL document CHEMBL4513216, “Probing the Open Global Health Chemical Diversity Library for Multistage-Active Starting Points for Next-Generation Antimalarials” (ACS Infect Dis, 2020).

Assay: Toxicity liver stage against HepG2, at 10uM
Format: cell-based
Design: test concentration 10 uM, cell line HepG2-A16-CD81EGFP
Settings: human, HepG2-A16-CD81EGFP cells; read-out: INHIBITION
Outline: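 Uninfected HepG2-A16-CD81EGFP cells, 3 × 10^3 per well, 1536-well, plated on prespotted compound at 10 μM final, parasite-free screening media added to match infected plates; puromycin 10 μM positive, DMSO 0.5% negative; run in parallel with 48 h PbLuc assay at 37 °C, 5% CO2; viability by CellTiter-Glo luminescence, normalized to controls.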

| Compound | cytotoxicity at 10 µM |
| --- | --- |
| CCc1ccc(CN(C)Cc2nc(COc3ccccc3)no2)nc1 | 6.58% |
| COc1c[nH]c(C(=O)Nc2nc(C(C)(C)C)cs2)cc1=O | -49.6% |
| O=C(C1CCOC1)N1CCN(Cc2cccnc2)c2ncccc2C1 (configuration not stated) | 3.07% |
| CCn1nc(C)c2nnn(CC(=O)Nc3ccc(C)cc3)c(=O)c21 | 8.49% |
| NCCC(=O)NCC1(O)CCCN(c2ccnc3cccnc23)C1 (configuration not stated) | 0.72% |
| COCCC(=O)N1C[C@@H](c2ccccc2F)[C@@]2(CCCC(=O)N2)C1 | 0.55% |
| CNC(=O)c1cn[nH]c1C1(C)CCCN(CC2(O)CCCCC2)C1 (configuration not stated) | -26% |
| CCn1ncc(CN2CCc3nc(-c4cccnc4)nc(O)c3C2)c1C | -23.7% |
| COc1cnc(C2(O)CCN(C(=O)c3ccco3)CC2)c(OC)n1 | -7.02% |
| CCn1cc(CN2CCc3nc(N4CCOCC4)nc(O)c3CC2)cn1 | -5.59% |
| Cc1cc(C(=O)NCc2cccs2)c2c(C3CCCN3)noc2n1 (configuration not stated) | 6.36% |
| Cc1csc(N2CCCN(C(=O)c3cccs3)CC2)n1 | -8.08% |
| CN(C)CC(C)(O)CNC(=O)Nc1sc2ccccc2c1Cl (configuration not stated) | 11.5% |
| COC(=O)C(NC(=O)c1ccc(N(C)C)nc1)c1ccccc1 (configuration not stated) | 4.15% |
| CCOCCCC(=O)N1CCCC1c1nc(-c2ccccc2F)c[nH]1 (configuration not stated) | 12.5% |
| COc1ccccc1CC(C)CC(=O)O (configuration not stated) | 12.9% |
| CCNC(=O)c1ccc(NC(=O)N(C)Cc2cc(C)on2)c(C)c1 | 6.2% |
| CC(C)NC(=O)c1ccc(NC(=O)NC(C)c2ccccn2)cc1 (configuration not stated) | 9.44% |
| Cc1ccnc(NS(=O)(=O)c2cc(C(N)=O)n(C)c2)c1 | 0.814% |
| O=C(Cc1ccc(F)cc1)NS(=O)(=O)c1ccc(F)c(F)c1 | -9.07% |
| Cc1nc(CSCCC(=O)NCC(=O)NC(C)C)cs1 | -2.03% |
| CCCc1noc(CCC(=O)N2CCCC(n3ccnc3C)C2)n1 (configuration not stated) | -4.39% |
| CCOCCC(=O)N1CCN(CC(C)O)CC1 (configuration not stated) | 6.7% |

| Compound | cytotoxicity at 10 µM |
| --- | --- |
| Cc1nn(C)c(N(C)C)c1CNCc1ccc(N(C)C)nc1 | -1.24% |
| Cc1ccc(CNC(=O)NC2CCN(CC(F)F)CC2)cc1 | -6.25% |
| Cc1cc(NC(=O)c2ccc(F)cc2F)n(C)n1 | -2.18% |
| Cc1cc(CNC(=O)Nc2cccc(COCCOC(C)C)c2)no1 | 11% |
| O=C(CN1CCCC1CCCO)NCc1ccccn1 (configuration not stated) | -5.6% |
| CC(C)(C)n1cc(NCc2cscn2)cn1 | -6.08% |
| Cc1ccc2cc(C(=O)N3CCCCC3c3nc[nH]n3)ccc2n1 (configuration not stated) | -5.92% |
| O=S(=O)(CCO)Cc1ccc(OC(F)F)cc1 | -2.88% |
| CCC(Nc1cccc(Oc2ccc(C#N)cc2)c1)C(N)=O (configuration not stated) | 38% |
| Cn1cc(Br)cc1C(=O)NCC(C)(O)c1ccsc1 (configuration not stated) | -49% |
| N#Cc1c[nH]c(C(=O)N(Cc2ccc(O)cc2)CC2CC2)c1 | 11.5% |
| Cc1ccc(C(NCC(=O)N2CCNC(=O)C2)c2ccccc2)cc1 (configuration not stated) | 2.1% |
| CCS(=O)(=O)NCCN(CCO)C1CCc2ccccc21 (configuration not stated) | 14.4% |
| CC1CN(C)c2ccccc2N(C(=O)c2c[nH]c(C(C)C)n2)C1 (configuration not stated) | 3.61% |
| Cc1ccc(C(CNCc2cccc3c2OCO3)N2CCOCC2)o1 (configuration not stated) | -38.9% |
| CCN1C(=O)C2(CCCCC2)NC1c1cc(C#N)n(C)c1C (configuration not stated) | 4.59% |
| c1csc(CCN2CCCC2c2noc(C3CC3)n2)c1 (configuration not stated) | 9.15% |
| OCCOc1nc(-c2ccccc2Cl)no1 | -10.5% |
| Cc1c(C(=O)NCC2CCCO2)nnn1-c1cccc2c1CCN(C)C2 (configuration not stated) | 1.96% |
| CN(CCn1nc2ccccn2c1=O)CC(=O)NC1CC1 | 3.2% |
| Cc1noc(C(C)N2CCN(CC(=O)N3CCOCC3)CC2)n1 (configuration not stated) | -8.41% |
| O=C(C1CC=CC1)N1CCCn2nnc(CNc3ncccn3)c2C1 | 6.97% |
| CCO[C@H]1CC[C@H]2[C@H]1OCCN2C(=O)CC1=CCCCC1 | 1.75% |

| Compound | cytotoxicity at 10 µM |
| --- | --- |
| O=c1ccc2c(n1CCN1CCCC1)CCN(c1ncccn1)CC2 | 8.33% |
| CC(C)CN1C[C@@H]2CN(C(=O)c3cccn3C)C[C@@H]2C1=O | -111% |
| CCOC1COC2(CCN(S(=O)(=O)c3cccc(F)c3)CC2)C1 (configuration not stated) | 5.15% |
| CC(C)(CO)Nc1cc(-c2ccccc2)ncn1 | -7.8% |
| CSc1ncccc1C(=O)N(C)CCc1scnc1C | 4.23% |
| Cc1nc2cc(OCc3nc(C(=O)NC(CO)CO)co3)ccc2s1 | 4.01% |
| O=c1n(CC2CC2)nc(C2CCNCC2)n1Cc1ccccc1 | -4.8% |
| CCOc1ccccc1N1CCN(CC2(O)CCCNC2)CC1 (configuration not stated) | -2.36% |
| COc1ccccc1CN1C(=O)O[C@@H]2CN(c3ccccn3)C[C@@H]21 | 5.97% |
| COCC(C)N(Cc1ccccc1OC)C(=O)c1cc(C)[nH]c(=O)c1 (configuration not stated) | -3.73% |
| Cc1ccc(N2CCC(c3nccn3Cc3cscn3)CC2)nn1 | -12.8% |
| CN(Cc1cnn(C)c1)C(=O)C1COc2ccccc2C1 (configuration not stated) | 0.583% |
| O=C1CC2(CCCC2)CC(=O)N1Cc1ncccn1 | 1.27% |
| CC(C)c1noc(C(C)Nc2nccc(CCC(F)(F)F)n2)n1 (configuration not stated) | 2.08% |
| CN(C)c1cnn(Cc2nc3ccccc3n2C)c(=O)c1 | 10.9% |
| CN(C(=O)CN1CCCC1=O)C1CCCN(C2Cc3ccccc3C2)C1 (configuration not stated) | 0.024% |
| Cc1ccccc1CN(CCN(C)C)Cc1ccc(O)c(C(=O)O)c1 | 0.935% |
| Cc1ccc(-c2n[nH]cc2CN(Cc2nccn2C)C(C)C)cc1C | 2.57% |
| O=C(O)C(c1ccc2c(c1)OCO2)N1CCCCCC1 (configuration not stated) | -0.293% |
| O=C(O)c1ccc(N2CCC(Oc3ccc(Cl)cc3)CC2)nc1 | -55.6% |
| O=C(NCCc1c[nH]cn1)C1CCCN(Cc2ccco2)C1 (configuration not stated) | -0.123% |
| COC(C)(C)CC(C)NCc1cc(-c2ccco2)on1 (configuration not stated) | 1.81% |
| CCC(=O)N1CCC(Oc2ccc(C(=O)NCCN(C)C)cc2Cl)CC1 | 4.12% |

| Compound | cytotoxicity at 10 µM |
| --- | --- |
| COCCN(C/C=C/c1ccccc1)Cc1[nH]cnc1C | 10.3% |
| CNc1cncc(C2CCCN2C(=O)c2ccc3oc(=O)n(C)c3c2)n1 (configuration not stated) | -1.57% |
| COc1c(C2CCCN2C(=O)c2cnc[nH]2)c(C)nn1C (configuration not stated) | -1.68% |
| N#Cc1cccc(CNCCNC(=O)Cc2cccc(F)c2)c1 | 3.7% |
| COC(=O)C(NC(=O)C1CC1)c1cc(F)ccc1F (configuration not stated) | -4.64% |
| O=C(CN1C=Nc2ccccc2S1(=O)=O)NCC1CC1 | -10.2% |
| Cc1nccc(-c2cccc(NCC(=O)NCC(=O)N3CCCC3)c2)n1 | -9.18% |
| O=C(CCOc1ccccc1F)N1CCCC1Cn1cccn1 (configuration not stated) | -3.71% |
| COc1ccccc1CC(=O)N1CCC(NCc2ccc(C)o2)CC1 | -5.28% |
| O=C(Nc1ccc(CCN2CCC(O)CC2)cc1)C1CCCCC1 | -17.7% |
| CCn1cnnc1CNC(=O)c1cc(F)ccc1OC | -14.3% |
| O=C(NCCNc1cnccn1)N1CCN(c2nccs2)CC1 | -0.84% |
| Cc1nc(C)n(CC2CCCN(CCOc3ccccc3C#N)C2)n1 (configuration not stated) | 4.61% |
| CN(C)Cc1cccc(C(=O)N2CCCC(n3cncn3)C2)c1 (configuration not stated) | -5.87% |
| CC(C)NC(=O)Nc1ccc(CNCc2ccc(OC(F)F)cc2)cc1 | -3.95% |
| NS(=O)(=O)c1cc(C(=O)N2CCCC(n3ccnc3)C2)cs1 (configuration not stated) | -11.3% |
| Cc1cnn(CC2CN(Cc3nc4ccccc4c(=O)[nH]3)CCO2)c1 (configuration not stated) | -7.62% |
| O=C(NCCNc1ccc(C(F)(F)F)cn1)c1ccc(Cl)cc1F | -1.99% |
| CC(C)c1nnc2n1CCN(C(=O)c1ccc(OCC3CC3)cc1)C2 | -6.14% |
| O=C(Cc1cccc(F)c1)NCCNCc1ccco1 | -6.08% |
| Cc1cc(C2CCCN(C(=O)CN3CCN(C)CC3)C2)n[nH]1 (configuration not stated) | -4.18% |
| COc1ncccc1CNC(=O)NC1CCOc2ccccc21 (configuration not stated) | -7% |
| COc1ccc(CNCc2ccnc(N3CCOCC3)c2)c(OC)c1 | -8.92% |

| Compound | cytotoxicity at 10 µM |
| --- | --- |
| Cc1ccc2oc(C(=O)N3CCC(C(=O)N4CCCC4)CC3)cc2n1 | -1.35% |
| CC(C)c1ccc(OCCC(=O)N2CCC(CC(N)=O)CC2)cc1 | -14% |
| CNS(=O)(=O)c1ccc(C(=O)N2CCCC(n3cccn3)C2)cc1 (configuration not stated) | -7.95% |
| CCC(CC)C(CNC(=O)Nc1cc(C)nn1C)N1CCOCC1 (configuration not stated) | 1.74% |
| CN(Cc1cnn(C)c1)C(=O)NC1CCN(Cc2ccccn2)CC1 | -2.35% |
| CN(Cc1ccc2c(c1)OCCO2)C(=O)Cn1ccccc1=O | 1.2% |
| Cc1nc(CN2CCCN(C(=O)C(C)OCC3CC3)CC2)cs1 (configuration not stated) | -3.87% |
| O=C1NCCN1C1CCN(CCc2cccs2)CC1 | -1.32% |
| O=C(NCCC(=O)N1CCCCCC1)c1c(O)cc(F)cc1F | -1.8% |
| O=C(Cc1ccsc1)N1CCN(CC2CC2)c2ncccc2C1 | -101% |
| CN1CC(=O)N(c2ccccc2)CC12CCN(C(=O)c1cnccn1)C2 (configuration not stated) | 9.91% |
| CC(C)N(C)Cc1nnc2n1CCCN(c1ncccn1)C2 | 3.24% |
| CCOCCN1C[C@H](C(=O)Nc2cccnc2)[C@@H]2CCO[C@@H]2C1 | -101% |
| CC[C@@H]1N(Cc2ccc(C)o2)CCC[C@]12CCC(=O)N2CCOC | 10.5% |
| Cc1noc(C)c1CN1CCO[C@H]2CN(C(=O)C3CCOCC3)C[C@H]21 | 0.845% |
| Cn1ccnc1C(=O)N[C@@H]1CN(Cc2ccoc2)[C@@H]2CCCO[C@@H]21 | -99.9% |
| c1cncc(CNc2ccc3nc(C4CCNCC4)nn3c2)c1 | -108% |
| O=C1OCCN1CC(=O)N1C[C@@H]2CC[C@H]1CN(C(=O)c1cccnc1)C2 | 11.6% |
| NCC1CCC(C(NC(=O)C2CC2)c2ccccn2)CC1 (configuration not stated) | -12.6% |
| CCc1oc(C(=O)N2CC[C@@H]3CC[C@H](C2)N3)cc1CN(CC)CC | 4.83% |
